# Reference: ChEMBL document CHEMBL5046221, “Identification of Pyrimidine-Based Lead Compounds for Understudied Kinases Implicated in Driving Neurodegeneration” (J Med Chem, 2022)
# Columns and labels:
# [1] = molecular target: Aurora kinase B (Homo sapiens) (UniProt Q96GD4); assay: Inhibition of full length recombinant human AURKB using AKRRRLSSLRA as substrate at 1 uM incubated for 40 mins in presence of [gamma-33P-ATP] by radiometric scintillation assay relative to control
# Summary of the method: (§1)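 Eurofins radiometric kinase assay with ATP at Km for each kinase. Compound was tested at a single 1 μM concentration in duplicate, and the result is reported as percent of control.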
# [2] = molecular target: MAP/microtubule affinity-regulating kinase 3 (Homo sapiens, UniProt P27448); assay: Displacement of tracer K9 from NLuc fused MARK3 (unknown origin) expressed in HEK293 cells by NanoBRET assay; assay type: cell-based
# MAP/microtubule affinity-regulating kinase 3, sequence (P27448 whole entry, the tested form may be a part): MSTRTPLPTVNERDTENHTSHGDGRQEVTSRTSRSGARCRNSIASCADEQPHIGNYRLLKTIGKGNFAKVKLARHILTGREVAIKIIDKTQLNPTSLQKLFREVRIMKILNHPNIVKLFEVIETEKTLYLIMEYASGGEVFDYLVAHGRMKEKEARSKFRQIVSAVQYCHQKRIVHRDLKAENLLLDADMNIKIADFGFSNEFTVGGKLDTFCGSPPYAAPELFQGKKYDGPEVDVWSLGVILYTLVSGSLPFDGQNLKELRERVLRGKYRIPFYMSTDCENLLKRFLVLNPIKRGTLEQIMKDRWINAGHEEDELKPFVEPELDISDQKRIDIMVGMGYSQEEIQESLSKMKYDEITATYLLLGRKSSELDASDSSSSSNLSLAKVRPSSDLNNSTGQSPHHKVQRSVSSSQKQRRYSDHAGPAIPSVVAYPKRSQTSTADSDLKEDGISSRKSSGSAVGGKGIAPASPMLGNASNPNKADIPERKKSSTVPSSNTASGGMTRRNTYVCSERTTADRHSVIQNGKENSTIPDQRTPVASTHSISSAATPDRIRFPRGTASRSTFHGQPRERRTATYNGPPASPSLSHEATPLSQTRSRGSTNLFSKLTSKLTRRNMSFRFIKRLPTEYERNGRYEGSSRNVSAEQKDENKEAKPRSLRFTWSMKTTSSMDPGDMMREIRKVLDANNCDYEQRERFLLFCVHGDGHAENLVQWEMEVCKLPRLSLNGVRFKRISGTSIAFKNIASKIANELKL
# [3] = molecular target: T1, MAP/microtubule affinity-regulating kinase 4 (Homo sapiens, UniProt Q96L34); assay: Displacement of tracer K5 from NLuc fused MARK4 (unknown origin) expressed in HEK293 cells by NanoBRET assay; assay type: cell-based
# T1 sequence (Q96L34 whole entry): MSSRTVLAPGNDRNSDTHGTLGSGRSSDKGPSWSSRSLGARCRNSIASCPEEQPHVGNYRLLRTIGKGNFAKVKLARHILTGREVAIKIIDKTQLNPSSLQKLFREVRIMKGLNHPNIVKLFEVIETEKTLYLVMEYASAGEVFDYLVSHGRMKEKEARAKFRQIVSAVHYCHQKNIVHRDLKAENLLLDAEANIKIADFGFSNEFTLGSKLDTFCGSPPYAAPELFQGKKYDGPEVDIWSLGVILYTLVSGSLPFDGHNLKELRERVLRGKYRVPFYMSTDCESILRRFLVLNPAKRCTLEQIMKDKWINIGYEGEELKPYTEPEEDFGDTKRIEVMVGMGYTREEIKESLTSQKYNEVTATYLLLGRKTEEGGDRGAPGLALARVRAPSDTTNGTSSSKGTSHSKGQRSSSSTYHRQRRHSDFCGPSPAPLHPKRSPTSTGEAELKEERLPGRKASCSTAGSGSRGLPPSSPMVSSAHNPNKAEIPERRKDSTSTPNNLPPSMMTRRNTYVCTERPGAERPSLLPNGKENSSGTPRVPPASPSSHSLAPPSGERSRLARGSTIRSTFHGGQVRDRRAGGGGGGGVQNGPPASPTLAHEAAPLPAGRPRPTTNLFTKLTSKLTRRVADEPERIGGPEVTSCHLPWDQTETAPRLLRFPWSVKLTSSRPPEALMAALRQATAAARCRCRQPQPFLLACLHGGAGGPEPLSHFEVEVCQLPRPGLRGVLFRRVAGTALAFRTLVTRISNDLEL
# [4] = molecular target: T2, NUAK family SNF1-like kinase 1 (Homo sapiens, UniProt O60285); assay: Inhibition of recombinant human ARK5 (2 to end residues) using KKKVSRSGLYRSPSMPENLNRPR as substrate incubated for 40 mins in presence of [gamma-33ATP] by scintillation counting based radiometry assay
# T2 sequence (O60285 whole entry): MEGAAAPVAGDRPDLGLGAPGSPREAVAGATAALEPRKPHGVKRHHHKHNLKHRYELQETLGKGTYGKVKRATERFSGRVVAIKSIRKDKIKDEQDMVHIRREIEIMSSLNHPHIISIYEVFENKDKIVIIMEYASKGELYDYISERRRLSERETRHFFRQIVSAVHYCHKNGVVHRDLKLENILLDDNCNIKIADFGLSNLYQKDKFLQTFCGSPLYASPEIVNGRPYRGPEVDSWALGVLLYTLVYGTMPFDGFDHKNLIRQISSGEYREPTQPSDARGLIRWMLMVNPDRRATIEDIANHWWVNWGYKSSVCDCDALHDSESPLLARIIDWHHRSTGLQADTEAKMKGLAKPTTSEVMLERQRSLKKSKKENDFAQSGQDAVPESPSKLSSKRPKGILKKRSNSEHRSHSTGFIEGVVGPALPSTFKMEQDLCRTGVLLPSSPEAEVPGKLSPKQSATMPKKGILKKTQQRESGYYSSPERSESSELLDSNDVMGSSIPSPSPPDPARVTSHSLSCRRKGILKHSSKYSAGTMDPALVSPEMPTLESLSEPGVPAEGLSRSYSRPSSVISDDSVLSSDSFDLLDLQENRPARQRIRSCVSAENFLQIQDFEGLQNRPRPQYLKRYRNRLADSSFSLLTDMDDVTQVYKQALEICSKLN
# Summary of the method: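 Eurofins radiometric enzymatic assay with ATP at Km for each kinase. IC50 was derived from a 9-point dose–response curve run in duplicate.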
# [5] = molecular target: Tyrosine-protein kinase JAK2 (Homo sapiens) (UniProt O60674); assay: Inhibition of recombinant human JAK2 (808 to end residues) using KTFCGTPEYLAPEVRREPRILSEEEQEMFRDFDYIADWC as substrate at 1 uM incubated for 40 mins in presence of [gamma-33P-ATP] by radiometric scintillation assay relative to control; summary of the method: as §1
# Tyrosine-protein kinase JAK2 (Homo sapiens), sequence (O60674 whole entry): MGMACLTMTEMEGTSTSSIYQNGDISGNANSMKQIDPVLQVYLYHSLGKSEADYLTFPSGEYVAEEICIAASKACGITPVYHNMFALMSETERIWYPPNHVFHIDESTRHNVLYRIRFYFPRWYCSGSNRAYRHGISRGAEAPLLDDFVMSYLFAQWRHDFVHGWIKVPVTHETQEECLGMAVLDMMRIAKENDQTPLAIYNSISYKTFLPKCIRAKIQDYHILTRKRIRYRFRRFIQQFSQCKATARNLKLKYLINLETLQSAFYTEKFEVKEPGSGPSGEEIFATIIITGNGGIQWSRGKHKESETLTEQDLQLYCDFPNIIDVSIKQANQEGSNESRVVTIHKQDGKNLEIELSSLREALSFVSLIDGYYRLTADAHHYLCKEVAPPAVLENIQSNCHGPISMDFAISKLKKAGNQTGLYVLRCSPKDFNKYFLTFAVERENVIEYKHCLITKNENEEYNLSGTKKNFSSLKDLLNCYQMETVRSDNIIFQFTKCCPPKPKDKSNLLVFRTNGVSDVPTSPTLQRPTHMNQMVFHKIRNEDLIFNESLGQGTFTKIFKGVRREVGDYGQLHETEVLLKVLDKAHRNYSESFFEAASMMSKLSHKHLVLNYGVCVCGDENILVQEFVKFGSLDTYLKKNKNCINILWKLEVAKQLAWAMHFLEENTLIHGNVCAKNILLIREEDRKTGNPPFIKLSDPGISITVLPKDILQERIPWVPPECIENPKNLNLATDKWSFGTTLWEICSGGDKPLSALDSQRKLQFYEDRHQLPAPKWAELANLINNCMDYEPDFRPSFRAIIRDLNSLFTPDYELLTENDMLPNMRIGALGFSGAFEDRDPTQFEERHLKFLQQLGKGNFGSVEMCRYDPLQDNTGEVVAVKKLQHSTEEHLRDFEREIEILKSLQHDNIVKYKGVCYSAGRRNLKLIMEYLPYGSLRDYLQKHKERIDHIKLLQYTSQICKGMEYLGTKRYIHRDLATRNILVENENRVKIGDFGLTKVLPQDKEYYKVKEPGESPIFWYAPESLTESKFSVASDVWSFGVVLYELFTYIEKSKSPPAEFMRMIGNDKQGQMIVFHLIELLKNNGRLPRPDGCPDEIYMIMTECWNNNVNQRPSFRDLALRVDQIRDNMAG
# [6] = molecular target: High affinity nerve growth factor receptor (Homo sapiens, UniProt P04629); assay: Inhibition of human TrkA (440 to end residues) using KKKSPGEYVNIEFG as substrate measured after 40 mins in presence of [gamma33P]ATP by scintillation counting method
# High affinity nerve growth factor receptor, sequence (P04629 whole entry): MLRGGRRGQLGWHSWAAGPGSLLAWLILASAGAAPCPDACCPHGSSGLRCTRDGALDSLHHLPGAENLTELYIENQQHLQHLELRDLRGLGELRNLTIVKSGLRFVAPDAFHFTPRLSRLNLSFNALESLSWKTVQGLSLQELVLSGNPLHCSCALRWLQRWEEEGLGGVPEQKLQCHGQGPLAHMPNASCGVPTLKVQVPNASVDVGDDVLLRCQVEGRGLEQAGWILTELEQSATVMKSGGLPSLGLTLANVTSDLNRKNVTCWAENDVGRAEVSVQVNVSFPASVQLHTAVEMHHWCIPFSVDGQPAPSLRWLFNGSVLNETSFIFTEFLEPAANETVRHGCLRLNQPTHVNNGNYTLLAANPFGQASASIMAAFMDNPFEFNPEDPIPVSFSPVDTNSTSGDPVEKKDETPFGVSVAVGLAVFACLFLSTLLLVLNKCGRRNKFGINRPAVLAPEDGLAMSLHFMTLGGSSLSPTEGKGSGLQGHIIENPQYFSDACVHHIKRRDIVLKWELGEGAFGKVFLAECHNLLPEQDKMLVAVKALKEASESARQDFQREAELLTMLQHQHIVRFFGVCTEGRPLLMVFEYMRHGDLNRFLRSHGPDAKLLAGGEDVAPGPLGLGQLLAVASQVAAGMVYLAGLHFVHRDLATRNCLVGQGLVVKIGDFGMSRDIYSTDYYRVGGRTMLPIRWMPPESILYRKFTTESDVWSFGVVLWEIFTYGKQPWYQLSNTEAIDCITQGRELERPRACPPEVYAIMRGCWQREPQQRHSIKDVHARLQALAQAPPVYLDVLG
# Summary of the method: (§2)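 Eurofins radiometric kinase assay run at ATP equal to Km for each kinase. 9-point dose–response in duplicate gives the IC50.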
# [7] = Inhibition of human TTBK1 (1 to 479 residues) using Casein as substrate measured after 40 mins in presence of [gamma33P]ATP by scintillation counting method; summary of the method: as §2
# Aurora kinase B (Homo sapiens), sequence (Q96GD4 whole entry): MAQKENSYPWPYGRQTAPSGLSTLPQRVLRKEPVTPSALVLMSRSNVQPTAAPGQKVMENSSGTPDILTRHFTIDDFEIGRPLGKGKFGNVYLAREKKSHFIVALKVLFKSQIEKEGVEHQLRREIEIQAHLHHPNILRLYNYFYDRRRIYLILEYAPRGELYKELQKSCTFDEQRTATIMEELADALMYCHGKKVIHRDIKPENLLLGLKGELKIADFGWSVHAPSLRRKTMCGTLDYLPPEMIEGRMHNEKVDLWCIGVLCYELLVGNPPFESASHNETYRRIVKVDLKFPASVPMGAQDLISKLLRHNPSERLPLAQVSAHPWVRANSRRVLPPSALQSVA
Structure (SMILES),% control [1] [%],IC50 [2] [µM],IC50 [3] [µM],IC50 [4] [nM],% control [5] [%],IC50 [6] [nM],IC50 [7] [nM]
c1cc(CN2CCOCC2)cc(Nc2nccc(NCCc3cnc[nH]3)n2)c1,5,> 10,> 10,176,81,–,–
NS(=O)(=O)c1ccc(CNc2nc(Nc3cccc(CN4CCOCC4)c3)ncc2Br)cc1,7,> 10,> 10,171,3,158,66
NS(=O)(=O)c1ccc(CNc2nc(Nc3cccc(NC(=O)N4CCCC4)c3)ncc2Br)cc1,6,> 10,> 10,317,12,283,192
NS(=O)(=O)c1ccc(CNc2nc(Nc3cccc(CN4CCOCC4)c3)ncc2C2CC2)cc1,51,> 10,> 10,–,87,153,187
